In ChEMBL document CHEMBL3120055, “HPLC-based activity profiling for GABAA receptor modulators in Adenocarpus cincinnatus” (J Nat Prod, 2014):
Active and inactive are the calls of the source. The rule behind the calls is not given here.

Tests used:
Rattus norvegicus [1] = species on record: Rattus norvegicus; assay: Positive allosteric modulation of rat alpha1beta2gamma2S GABAA receptor expressed in Xenopus laevis oocytes assessed as potentiation of GABA-induced chloride current at 100 uM by two-microelectrode voltage clamp electrophysiology relative to control; assay type: cell-based
Rattus norvegicus [2] = species on record: Rattus norvegicus; assay: Positive allosteric modulation of rat alpha1beta2gamma2S GABAA receptor expressed in Xenopus laevis oocytes assessed as potentiation of GABA-induced chloride current at 300 uM by two-microelectrode voltage clamp electrophysiology; assay type: cell-based
In short: (§1)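 Rat α1β2γ2s cRNAs (1:1:10) were injected into collagenase-treated Xenopus oocytes, which were kept at 18 °C in ND96 and recorded on days 1–5. Two-electrode clamp was held at −70 mV in bath containing 90 mM NaCl and 5 mM HEPES, pH 7.4. Compound at 0.1–300 μM was co-applied with GABA EC5–10 by fast perfusion, with 1% DMSO final. Enhancement is I(GABA+Comp)/IGABA − 1, given as mean ± SE from four oocytes across three batches.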

[3] = Positive allosteric modulation of rat alpha1beta2gamma2S GABAA receptor expressed in Xenopus laevis oocytes assessed as potentiation of GABA-induced chloride current by two-microelectrode voltage clamp electrophysiology; assay type: cell-based; in short: as §1
Rattus norvegicus [4] = species on record: Rattus norvegicus; assay: Agonist activity at rat alpha1beta2gamma2S GABAA receptor expressed in Xenopus laevis oocytes assessed as direct activation of chloride current in absence of GABA at 0.1 to 30 uM by two-microelectrode voltage clamp electrophysiology
Rattus norvegicus [5] = species on record: Rattus norvegicus; assay: Positive allosteric modulation of rat alpha1beta2gamma2S GABAA receptor expressed in Xenopus laevis oocytes assessed as potentiation of GABA-induced chloride current by two-microelectrode voltage clamp electrophysiology relative to control; assay type: cell-based; in short: as §1
Rattus norvegicus [6] = species on record: Rattus norvegicus; assay: Positive allosteric modulation of rat alpha1beta2gamma2S GABAA receptor expressed in Xenopus laevis oocytes assessed as potentiation of GABA-induced chloride current at 1 uM by two-microelectrode voltage clamp electrophysiology relative to control; assay type: cell-based
In short: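 Rat α1β2γ2s cRNAs (1:1:10) injected into collagenase-defolliculated oocytes, kept at 18 °C in ND96 with penicillin-streptomycin, and recorded on days 1–5. Test agent applied by fast perfusion with GABA EC5–10 in 1% DMSO final. Enhancement = I(GABA+Comp)/IGABA − 1.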

With `CC(C)(O)CCc1cc2c(cc1O)O[C@H]1c3ccc(O)cc3OC[C@@H]21` the %max (Rattus norvegicus [1]) was 489%, the Activity (Rattus norvegicus [2]) was “inactive” and the EC50 [3] was 8.6 µM. The Activity (Rattus norvegicus [4]) was “inactive” and the Emax (Rattus norvegicus [5]) was 640%.
In the case of `CC(C)=CCc1c(O)ccc2c1O[C@H](c1ccc(O)cc1)[C@@H](O)C2=O`, the %max (Rattus norvegicus [1]) is reported as 272%.
`O=C1c2ccc(O)cc2O[C@H](c2ccccc2)[C@H]1O` showed a %max (Rattus norvegicus [1]) of 11.7%.
`CO[C@H](Cc1ccccc1)C(=O)c1ccc(O)cc1O` gave a %max (Rattus norvegicus [1]) of 88.8%.
Compound `Oc1ccc2c(c1)OC[C@H]1c3cc4c(cc3O[C@@H]21)OCO4` has a %max (Rattus norvegicus [1]) of 238%.
In the case of `CC(C)=CCc1cc2c(cc1O)OCC(c1ccc(O)cc1O)C2=O` (stereo unspecified), the %max (Rattus norvegicus [1]) is reported as 199%.
`CC(C)=CCc1cc2c(c(CC=C(C)C)c1O)O[C@H](c1ccc(O)cc1)[C@@H](O)C2=O` gave a %max (Rattus norvegicus [1]) of 287%.
With `CC1(C)C=Cc2cc3c(cc2O1)O[C@H]1c2ccc(O)cc2OC[C@@H]31` [ISONEORAUTENOL] the %max (Rattus norvegicus [1]) was 388%, the Activity (Rattus norvegicus [2]) was “inactive” and the EC50 [3] was 40.7 µM. For the same compound, the Activity (Rattus norvegicus [4]) was “inactive” and the Emax (Rattus norvegicus [5]) was 771%.
`CO/C(=C\c1ccccc1)C(=O)c1ccc(O)cc1O` showed a %max (Rattus norvegicus [1]) of 228%.
With `CC(C)=CCc1cc2c(cc1O)O[C@H]1c3ccc(O)c(O)c3OC[C@@H]21` the %max (Rattus norvegicus [1]) was 454%, the Activity (Rattus norvegicus [2]) was “inactive” and the EC50 [3] was 18.8 µM. For the same compound, the Activity (Rattus norvegicus [4]) was “inactive” and the Emax (Rattus norvegicus [5]) was 491%.
For `CC(C)=CCc1c(O)c(CCC(C)(C)O)cc2c1O[C@H](c1ccc(O)cc1)[C@@H](O)C2=O`, the %max (Rattus norvegicus [1]) was -26%.
Compound `CC(C)=CCc1c(O)ccc2c1OCC(c1ccc(O)cc1O)C2=O` (stereo unspecified) has a %max (Rattus norvegicus [1]) of 361%.
In the case of `CC(C)=CCc1c(O)ccc2c(=O)c(-c3ccc(O)cc3O)coc12`, the %max (Rattus norvegicus [1]) is reported as 560%, the EC50 [3] is reported as 2.8 µM and the Activity (Rattus norvegicus [4]) is reported as “inactive”. For the same compound, the Emax (Rattus norvegicus [5]) was 553%.
`Oc1ccc2c(c1)OC[C@H]1c3cc4ccoc4cc3O[C@@H]21` showed a %max (Rattus norvegicus [1]) of 213%.
`CC(C)=CCc1c(O)ccc2c(=O)c(-c3ccc(O)cc3)coc12` showed a %max (Rattus norvegicus [1]) of 192%.
Work on `CN1C(=O)CN=C(c2ccccc2)c2cc(Cl)ccc21` yielded an Activity (Rattus norvegicus [6]) of 231%.
